Calls of active or inactive are those of the source.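 The calls were made as follows: active = cytotoxic, with CC50, the dose killing half the cells, at or below 5 µM in either medium; inactive = CC50 above 5 µM in every panel.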

We go through 3 molecules from PubChem BioAssay AID588768 (The Scripps Research Institute Molecular Screening Center, 2011).

The assay in a line: cytotoxicity in HEK293T cells, dose response, cytotoxicity control for pPAFAH inhibitor project, cell-based, WST-1 absorbance, serum-free and serum media, powder (AID 588768). The settings on record: HEK293T viability. The method, boiled down:
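Test system: 293T HEK cells | Medium: DMEM with or without 10% FCS | Timing: 48 h exposure at 37 °C | Repeats: Five replicates per concentration | Read-out: CC50 from three-parameter sigmoidal fit of percent cell viability | Measured by: WST-1 colorimetric absorbance | Compound dosing: 7-point 1:5 series up to 50 µM | Control set: no-compound cells high, no-cell wells low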

For `Cc1cc(N2CCN(C(=O)Oc3ccc(-c4ccccc4)cc3)CC2)c2ccccc2n1`, the CC50 (with 10% FCS) was 12 µM (inactive) and the CC50 (without serum) was 1.8 µM.
As for `Cc1cc(N2CCN(C(=O)Oc3ccc(-c4ccccc4)cn3)CC2)c2ccccc2n1`, the CC50 was 35 µM (inactive) (with 10% FCS) and 6.7 µM (inactive) (without serum).
On to `Cc1cc(N2CCN(C(=O)Oc3ccc([N+](=O)[O-])cc3)CC2)c2ccccc2n1`, for which the CC50 by setting is: (with 10% FCS) 13 µM (inactive); (without serum) 0.061 µM.
